Assay results of several laboratories.
Each line is one published result; the experiments were not run side by side. ≈ marks a conversion by molar mass, not a printed value.

Structure (SMILES)	tested on	assay	system	setting	measurement	value
CNC(=S)NN=Cc1ccc(O)c(OC)c1	Leishmania major	parasite growth, MTT	–	72 h, promastigote	IC50	38.3 µM
C=C[C@]1(C)C[C@@H](OC(=O)CS[C@@H]2C[C@H]3CC[C@@H](C2)N3C)[C@]2(C)[C@H](C)CC[C@]3(CCC(=O)[C@H]32)[C@@H](C)[C@@H]1O	Enterococcus faecalis	microbial growth	–	clinical isolate	MIC50	> 128 µg/mL
CNC(=S)NN=Cc1ccc(F)cc1	Leishmania major	parasite growth, MTT	–	72 h, promastigote	IC50	346 µM
CCOc1ccc(C(=O)CC(SCc2ccc(Cl)cc2)C(=O)OC)cc1 (stereo not shown)	SK-MEL-2	cell growth or viability, MTT	–	48 h	EC50	23 µM
CN[C@H](CC(C)C)C(=O)N[C@H]1C(=O)N[C@@H](CC(N)=O)C(=O)N[C@H]2C(=O)N[C@H]3C(=O)N[C@H](C(=O)N[C@H](C(=O)O)c4cc(O)cc(O)c4-c4cc3ccc4O)[C@H](O)c3ccc(c(Cl)c3)Oc3cc2cc(c3O[C@@H]2O[C@H](CO)[C@@H](O)[C@H](O)[C@H]2O[C@H]2C[C@](C)(N)[C@H](O)[C@H](C)O2)Oc2ccc(cc2Cl)[C@H]1O	Enterococcus faecalis	microbial growth, agar dilution	ATCC29212	–	MIC	2 µg/mL (≈ 1.38 µM)
CCC(=CCc1c(O)cc2c(c1O)C(=O)C[C@@H](c1ccccc1O)O2)CC	HeLa	cell growth or viability, MTT	–	3.75 µM, 48 h	inhibition	-0.655%
COc1ccc(Nc2cnnc3cc(-c4ccc(N5CCN(C)CC5)cc4)ccc23)nc1	Leishmania major	parasite growth	–	intracellular, amastigote	EC50	6 µM
CC(=O)NC[C@H]1CN(c2ccc(N3CCOCC3)c(F)c2)C(=O)O1	Enterococcus faecalis	microbial growth, broth dilution	–	clinical isolate	MIC50	0.5 µg/mL (≈ 1.48 µM)
CCC(=CCc1c(O)cc2c(c1O)C(=O)CC(c1ccc(O)cc1)O2)CC (stereo in doubt)	HeLa	cell growth or viability, MTT	–	1.563 µM, 48 h	inhibition	2.57%
CN1CCN(c2ncc(-c3ccc4nncc(Nc5ncccn5)c4c3)cn2)CC1	Leishmania major	parasite growth	–	intracellular, amastigote	EC50	> 25 µM
